Source: PubChem
Compounds with a hit are over-represented: about 2.4% of the library has one in this group of screens.
MC4R barr agon: MC4R agonists recruiting beta-arrestin, primary screen, cell-based, luminescence, agonist arm of biased-ligand search | U2OS MC4R beta-arrestin complementation; percent of melanotan II response, DMSO zero | AID 540308, 2011 | activation, % at 8.9 µM | 360,000 tested, 0.98% active | Melanocortin receptor 4 (Homo sapiens), P32245;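 active = activation above a per-plate cutoff, the mean activation of sample wells on that plate plus 3 SD, cut at about 8% in these data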
TAG inh: inhibitors of triacylglycerol accumulation, primary screen, cell-based, uHTS, fluorescence, H9c2; inhibition, % at 12.5 µM; H9c2 cells, Nile Red lipid (TAG) fluorescence; cells loaded with 200 µM oleic acid; 230,000 tested, 0.66% active;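 active = pattern-corrected inhibition of lipid staining of at least 50% with the nuclear-stain viability signal not falling by more than 50%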
aDG glyco up: activators of alpha-DG glycosylation, primary screen, uHTS, Pro5-aDG cells, AlphaScreen; 360,000 tested, 0.22% active; activation, % at 10 µM; alpha-DG glycosylation AlphaScreen (IIH6); 0% Pro5, 100% B10-LARGE cell signal; AID 624168, 2012;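 active = activation of at least 8% versus controls, or a plate z-score of at least 8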;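 note: Pro5 are CHO cells carrying HIG-tagged alpha-DG that lacks glycosylation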
MC4R antag cAMP: MC4R antagonists of cAMP signaling, primary screen, cell-based, TR-FRET, antagonist arm of biased-ligand search | Melanocortin receptor 4 (Homo sapiens), P32245 | MC4R-expressing cells, MTII-stimulated cAMP, LANCE TR-FRET | inhibition, % at 6.5 µM | 360,000 tested, 0.48% active;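 active = inhibition above its plate's cutoff, the mean of tested wells on that plate plus 3 SD, cut at about 29% in these data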
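system = U2OS cells with stable human MC4R expression | also added = Melanotan II challenge after compound preincubation | dosing = one concentration, 6.5 µM nominal | incubation = compound 30 min, challenge 1 h, detection 1 h | measured by = TR-FRET with Eu-cAMP and labeled anti-cAMP, 671 nm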
Tb MetRS inh: T. brucei MetRS inhibitors, primary screen, biochemical, luminescence; purified T. brucei MetRS, ATP depletion, Kinase-Glo luminescence; inhibition, % at 11.9 µM; 360,000 tested, 0.4% active; AID 624268, 2012;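 active = inhibition above a per-plate cutoff of the control wells' mean inhibition plus 3 SD, cut at about 5.5% in these data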
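Test system – parasite MetRS enzyme · Reagent – substrates ATP, L-methionine and bulk Escherichia coli tRNA · Doses – 11.9 µM compound single dose, 0.9% DMSO · Times – 15 min enzyme-compound preincubation, 2 h reaction, 10 min detection, 25 °C · Signal – Kinase-Glo luminescence, ATP depletion format · Controls – DMSO-only wells as low control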
NTR1 ag: agonists of human NTR1, primary screen, imaging, U2OS cells, beta-arrestin-GFP, high content; NTR1-U2OS beta-arrestin-GFP spot imaging, agonist mode; activation, % at 20 µM; 330,000 tested, 0.17% active;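 active = activation at or above 40% of the spot to cytoplasm intensity ratio, with at least 20 cells analyzed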
Target sequence (P30989 whole entry, looked up): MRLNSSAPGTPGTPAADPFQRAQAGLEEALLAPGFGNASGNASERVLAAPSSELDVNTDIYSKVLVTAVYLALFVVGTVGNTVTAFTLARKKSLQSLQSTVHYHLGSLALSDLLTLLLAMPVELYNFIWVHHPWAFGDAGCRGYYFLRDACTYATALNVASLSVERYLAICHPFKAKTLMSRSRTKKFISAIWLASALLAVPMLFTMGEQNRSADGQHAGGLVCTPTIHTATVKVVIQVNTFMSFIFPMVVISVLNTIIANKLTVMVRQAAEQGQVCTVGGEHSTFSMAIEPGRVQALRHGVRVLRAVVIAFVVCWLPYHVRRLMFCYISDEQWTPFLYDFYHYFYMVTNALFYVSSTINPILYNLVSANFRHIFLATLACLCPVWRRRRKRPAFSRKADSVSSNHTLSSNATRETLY
NTR1 ag conf: NTR1 agonists, single-dose retest, confirmation, imaging, U2OS cells, beta-arrestin-GFP, single concentration. shares compounds with NTR1 ag. NTR1-U2OS beta-arrestin-GFP translocation imaging. activation, % at 20 µM. 480 tested, 38% active. AID 504550, 2011;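 active = mean activation at 20 µM of at least 40%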
A number is an active result; 0 = inactive; - = no result shown.

SMILES	MC4R barr agon	TAG inh	aDG glyco up	MC4R antag cAMP	Tb MetRS inh	NTR1 ag	NTR1 ag conf
O=C(NC1CCCC1)C(C1CC1)n1c(-c2ccnc3ccccc23)nc2ccccc21 (centres undefined)	-	-	0	-	0	-	-
O=c1c2ccccc2c(C=Nc2ccc(O)cc2)c(O)n1Cc1ccccc1	0	0	0	0	0	0	0
CCCCCCCCN1C(=O)[C@H](CC(=O)N2CCCC2)C[C@@]2(C(=O)OC)CC(C)(C)CC=C12	-	-	0	-	0	-	-
CCCCN(C)C(=O)c1sc(=O)n(Cc2ccc(Cl)c(Cl)c2)c1C	0	0	0	0	0	-	-
COc1ccc(Nc2nc(N)c([N+](=O)[O-])c(NC3CCCCC3)n2)cc1	0	-	0	0	0	46	0
Oc1ccc(-c2cc(-c3ccc(O)cc3)nc(-c3ccccc3)n2)cc1	0	-	0	0	0	52	57
CCCCCc1cc(=O)oc2c(C(CCN3CCCCC3)c3ccc(OC)cc3)c(OC)cc(OC)c12 (centres undefined)	0	111	0	0	0	48	61
C=CCC(NC(=O)N(C)C)(C(C)=O)C(=O)OC (centres undefined)	-	-	0	-	0	-	-
Cc1cccc(Nc2nc(N)c([N+](=O)[O-])c(N3CC(C)CC(C)C3)n2)c1 (centres undefined)	0	-	0	0	0	46	0
Oc1ccc(/C=N/Nc2nc(-c3ccc(Cl)cc3)cc(C(F)(F)F)n2)cc1	14	-	0	0	0	61	0
Cc1cccc(Oc2nc(-c3ccncc3)nc3ccccc23)c1	0	0	0	0	0	0	-
Cc1nc2ccc(C(=O)Nc3ccc4c(c3)OCC(=O)N4)cn2c1N(C)C(=O)CCc1ccccc1	0	0	0	0	0	-	-
O=C(c1ccc(S(=O)(=O)c2ccccc2)cc1)N1CCc2ccccc2C1	0	0	0	0	0	0	-
COC(=O)C1=CN(c2ccc(OC)cc2OC)C(N)=C(C#N)C1c1ccccc1F (centres undefined)	-	-	0	-	0	-	-
OC(CNCCc1ccc(Cl)cc1)COc1cc(Cl)ccc1Cl (centres undefined)	30	-	0	0	0	41	0
CC(C)CC1C(=O)N(Cc2cn(CCC3OCCCO3)nn2)CCS(=O)(=O)N1Cc1ccc(-c2ccncc2)cc1 (centres undefined)	0	0	0	0	0	-	-
CCCCCc1cc(=O)oc2c(C(CCN3CCCC3)c3ccc(N(C)C)cc3)c(OC)cc(OC)c12 (centres undefined)	0	68	0	0	0	53	0
COc1cccc(-c2csc(NC(=O)Nc3ccccc3)n2)c1	0	-	0	0	0	72	0
Cc1ccccc1-c1csc(C(O)c2cccnc2)n1 (centres undefined)	0	0	0	0	0	-	-
Cc1ccc(C(=O)Nc2nnc(NC(=S)Nc3ccccc3)s2)cc1	0	0	0	0	0	73	58
CC(C)[C@@H]1Cc2[nH]n(C)c(=O)c2[C@H](c2ccc(Cl)cc2)O1	-	-	0	-	0	-	-
Oc1cccc(-c2nc3c4c(ncn3n2)-c2ccccc2CC42CCCC2)c1	0	-	0	0	0	44	0
O=C(CCl)N(c1ccccc1)C1CCCCC1	9.1	0	0	0	0	0	-
COc1ccc(S(=O)(=O)Nc2ccccc2C(=O)Nc2nc(-c3ccc(F)cc3)cs2)cc1OC	0	-	0	0	0	45	0
FC(F)(F)c1nc(-c2cccs2)ncc1-c1nnnn1-c1ccc(Cl)cc1	0	0	0	0	0	57	0
SMILES	MC4R barr agon	TAG inh	aDG glyco up	MC4R antag cAMP	Tb MetRS inh	NTR1 ag	NTR1 ag conf
O=C(Nc1ccc(Cl)c(Cl)c1)Nc1nc(-c2ccccc2)cs1	0	-	0	0	0	47	0
NCCCC(=O)N1c2ccccc2Sc2ccc(Cl)cc21	0	-	0	0	0	0	-
O=S(=O)(NCC(Nc1ccccc1)c1ccccc1)c1ccc(Cl)cc1 (centres undefined)	0	-	0	0	0	44	0
COc1ccc(C(=O)n2nc(-c3ccco3)nc2N)cc1	0	0	0	0	0	52	0
Cc1ccc(-n2ncc3c(N4CCN(c5ccccc5)CC4)ncnc32)c(C)c1	0	-	0	0	0	62	61
O=C1CC(c2ccccc2)CC2=C1C(c1ccccn1)Nc1ccccc1N2 (centres undefined)	0	-	0	0	0	0	-
COc1ccc(C(C)(O)c2nc(-c3ccc(N(C)C)cc3)cs2)cc1 (centres undefined)	0	0	0	0	0	-	-
O=C(c1ccc(Cl)cc1)c1cnc(Nc2ccccc2Cl)s1	9.9	-	0	0	0	0	-
Cc1ccc(C(=O)n2nc(-c3ccco3)nc2N)cc1	0	0	0	0	0	0	-
CC1=C(C(=O)N(C)C)CC(CC(=O)NCc2cccs2)C(=O)N1Cc1ccc(C(C)(C)C)cc1 (centres undefined)	-	-	0	-	0	-	-
CCN(CC)C(=O)C1=C(C)N(Cc2ccc(C(C)(C)C)cc2)C(=O)C(CC(=O)NCc2cccs2)C1 (centres undefined)	0	0	0	0	0	-	-
COc1cc2c(C(=O)N3CCN(C)CC3)c(C)n(-c3ccccc3)c2cc1Br	0	-	0	0	0	0	-
Cc1cccc(-c2cccc(NC(=O)C3CCCN(C(=O)c4ocnc4C)C3)c2)c1 (centres undefined)	0	0	0	0	0	0	-
Cc1ccccc1-n1c(=O)[nH]c(=O)c2c(N)c(C(=O)c3ccc(Cl)cc3)sc21	0	-	0	0	0	40	0
O=C(Nc1cc(S(=O)(=O)N2CCOCC2)ccc1N1CCOCC1)c1cn2ccccc2n1	0	0	0	0	0	0	-
O=C(Nc1ccc([N+](=O)[O-])cc1)c1cc(Cl)sc1Cl	0	-	0	0	0	0	-
CCOC(=O)/C=C/c1cccc(C)c1O	-	-	0	-	0	-	-
C/C(=N\NC(=O)c1ccc(C)cc1C)c1ccc2c(c1)Nc1ccccc1S2	0	-	0	0	0	43	0
CCOC(=O)c1c(C)n(C)c2ccc(OCC(O)Cn3nc(C)c(Br)c3C)cc12 (centres undefined)	0	0	0	0	0	41	0
